Source: PubChem BioAssay (Sanford-Burnham Center for Chemical Genomics)
Most compounds without a hit are left out; they make up all but 1.4% or so of the library.
PfG6PD inh – PfG6PD (Plasmodium falciparum) enzyme inhibition. PfGluPho enzyme, NADPH resazurin-diaphorase fluorescence. inhibition, % at 20 µM. 0.78% of 350,000 active;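 active means inhibition reaching at least a set limit at 20 µM in the primary screen, cut at about 59% in these data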;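 further: 0% = DMSO wells with substrate and 100% = DMSO wells lacking glucose-6-phosphate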
HKDC1 inh – inhibitors of human hexokinase HKDC1; recombinant HKDC1, G6PDH/diaphorase resazurin coupled fluorescence; inhibition, % at 20 µM; 0.16% of 340,000 active; AID 493160;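 active means inhibition above about 35% when tested at 20 µM, limit read from the data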;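 further: plate controls were DMSO wells with enzyme for no effect and DMSO wells lacking enzyme for full effect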
Target sequence (Q2TB90 whole entry, looked up): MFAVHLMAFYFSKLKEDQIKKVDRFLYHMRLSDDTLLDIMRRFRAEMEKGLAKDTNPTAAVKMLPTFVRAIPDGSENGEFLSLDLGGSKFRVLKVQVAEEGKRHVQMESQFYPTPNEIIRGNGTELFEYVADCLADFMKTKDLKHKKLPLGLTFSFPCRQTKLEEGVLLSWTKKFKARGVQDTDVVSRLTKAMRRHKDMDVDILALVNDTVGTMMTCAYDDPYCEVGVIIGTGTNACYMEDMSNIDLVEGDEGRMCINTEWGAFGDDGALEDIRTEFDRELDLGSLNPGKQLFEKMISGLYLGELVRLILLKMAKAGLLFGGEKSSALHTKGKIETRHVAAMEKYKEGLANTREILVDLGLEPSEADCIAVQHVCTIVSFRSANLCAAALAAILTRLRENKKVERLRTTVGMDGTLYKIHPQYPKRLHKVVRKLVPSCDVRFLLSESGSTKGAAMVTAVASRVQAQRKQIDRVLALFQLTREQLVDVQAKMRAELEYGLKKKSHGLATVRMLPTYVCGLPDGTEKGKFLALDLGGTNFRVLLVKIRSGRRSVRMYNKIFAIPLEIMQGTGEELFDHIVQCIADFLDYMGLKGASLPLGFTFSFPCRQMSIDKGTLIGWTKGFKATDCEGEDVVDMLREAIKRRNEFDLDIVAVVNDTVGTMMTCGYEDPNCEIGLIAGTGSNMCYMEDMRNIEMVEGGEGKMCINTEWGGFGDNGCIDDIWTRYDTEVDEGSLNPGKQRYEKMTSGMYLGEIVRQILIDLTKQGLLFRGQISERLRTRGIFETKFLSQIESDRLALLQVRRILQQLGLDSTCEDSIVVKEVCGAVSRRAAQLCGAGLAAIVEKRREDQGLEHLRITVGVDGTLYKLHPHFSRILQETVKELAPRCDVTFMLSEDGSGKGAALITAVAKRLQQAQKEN
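Assay system – recombinant HKDC1 (HK5) hexokinase enzyme, produced in-house · Input – HKDC1 at 5 µg/mL · Reagent – glucose plus 1 mM ATP as hexokinase substrates · Timing – 90 min reaction incubation at room temperature, dark · Measured by – G6PDH/diaphorase-coupled fluorescence, 1 mM NADP, 100 µM resazurin, 525/613 nm · Benchmarks – DMSO-enzyme wells negative, buffer-substituted wells positive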
A3G deaminase – blocks human APOBEC3G single-stranded DNA deamination. recombinant A3G, ssDNA deamination FAM/TAMRA fluorescence. 0.28% of 330,000 active. inhibition, % at 20 µM. Q9HC16;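 active means inhibition of at least 40% at 20 µM, with no more than 30% in the related APOBEC3A deaminase screen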;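 further: plate controls were DMSO wells with A3G for no effect and wells lacking A3G enzyme for full effect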
hiPSC survival – increases survival of single human iPS cells; AID 602274; 0.044% of 360,000 active; hiPSC single-cell survival, ATPlite luminescence; 100% = ROCK inhibitor wells, 0% = DMSO; survival enhancement, % at 20 µM; in the data active means survival enhancement above about 18%;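 further: cells exposed to compounds for 16 hours before the ATP read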
A3A deaminase – inhibitors of human APOBEC3A DNA deaminase | AID 493011 | 0.41% of 330,000 active | recombinant A3A, FAM/TAMRA ssDNA deamination fluorescence | inhibition, % at 20 µM | P31941;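 active means at least 40% inhibition at 20 µM here, with at most 30% in a related deaminase screen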;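 further: plate controls were A3A with DMSO for no effect and wells lacking A3A enzyme for full effect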
PfGluPho conf – PfG6PD inhibition, single-dose confirmed; shares compounds with PfG6PD inh; recombinant PfGluPho, NADPH-diaphorase-resazurin fluorescence; inhibition, % at 20 µM; 34% of 2,400 active;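 active means inhibition of at least 50% at 20 µM in any single replicate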;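 further: 0% = DMSO with substrate and 100% = DMSO lacking glucose-6-phosphate substrate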
Diaph ctr 10uM – inhibits diaphorase or oxidizes, flagging false PfG6PD hits | shares compounds with PfG6PD inh | diaphorase-coupled resazurin reduction, fluorescence, NADPH 10 uM | inhibition, % at 20 µM | 39% of 820 active | AID 504862;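 active means average inhibition reaching 50% or more with the compound at 20 µM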;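 further: resorufin red fluorescence formed as diaphorase reduces resazurin using NADPH; 0% = DMSO with enzyme and 100% = DMSO without enzyme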
Diaph ctr 30uM – counter-screen for P. falciparum G6PD inhibitors: diaphorase inhibitors, oxidizers; shares compounds with PfG6PD inh; Diaphorase/resazurin coupled assay, resorufin fluorescence, 30 uM NADPH; inhibition, % at 20 µM; 29% of 820 active; AID 504863;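 active means inhibition averaging 50% or more, tested at 20 µM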;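 further: 0% = DMSO with enzyme and 100% = DMSO wells lacking diaphorase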
An asterisk follows results filed as active; x = not tested or not shown.

SMILES	PfG6PD inh	HKDC1 inh	A3G deaminase	hiPSC survival	A3A deaminase	PfGluPho conf	others
O=C(CCC(=O)N1CCOc2ccc(Cl)cc21)NCCN1CCOCC1	-11.7	-1.9	-5.7	1.5	-0.1	x
COc1cccc(-c2c(C(=O)N/N=C/c3ccncc3)nnn2-c2nonc2N)c1	8.0	-1.5	-6.0	0.4	-4.0	x
CCOC(=O)CN1NC2(CCCCCCC2)NC1=S	66.0*	-2.4	34.2	-0.4	5.7	-24.2
O=C(Nc1nc2ccccc2n1Cc1ccccc1)c1ccco1	79.8*	-1.8	-2.2	-2.8	-3.3	44.7
O=C(CSc1nc2ccc(Cl)cc2[nH]1)Nc1ccc2[nH]c(=O)[nH]c2c1	60.2*	22.5	-9.5	-0.6	-5.2	23.9
O=C(O)c1ccc(NS(=O)(=O)Cc2ccc(Cl)c(Cl)c2)cc1	-6.3	-4.0	x	-0.9	x	x
COc1ccccc1CNc1ccc(N2CCCCC2)cc1	66.3*	-9.2	-5.0	-0.5	-6.0	33.3
Cc1nn(-c2ccccc2)c(C)c1NC(=O)COC(=O)c1cc(Br)ccc1O	-8.3	-0.3	-2.3	1.3	3.0	x
COc1ccc2cc(C3=CC(=O)CCC3)ccc2c1	79.1*	1.5	x	6.8	x	34.8
CC1=CC(=Nc2c(C)n(C)n(-c3ccccc3)c2=O)C=C(C)C1=O	72.1*	6.4	2.5	-0.9	2.2	57.3*	Diaph ctr 10uM=63.7*;Diaph ctr 30uM=68.5*
COc1cc(C(=O)Nc2nnc(S(=O)(=O)N3CCCCCC3)s2)cc(OC)c1OC	-24.4	1.1	-2.4	-0.6	0.9	x
N#Cc1c(NC(=O)Cn2nc(C(F)(F)F)c3c2CCCC3)sc2c1CCC2	69.7*	-18.2	24.5	6.5	-0.2	43.1
O=C(c1ccco1)N1CCN(C(=O)c2ccccc2OCc2ccccc2)CC1	-3.4	3.9	-8.0	0.0	-4.5	x
Cc1c(/C=C/C(=O)c2ccc(Cl)s2)cnn1C	59.6*	7.8	-5.6	0.8	-2.9	51.6*	Diaph ctr 10uM=62.7*;Diaph ctr 30uM=38.9
CC(=O)OCC1OC(n2c(S)c(C#N)c(-c3ccccc3)c(C#N)c2=O)C(OC(C)=O)C(OC(C)=O)C1OC(C)=O (stereo not drawn)	66.4*	-0.3	x	-2.5	x	21.9
CC(CN1CCOCC1)OC(=O)c1ccccc1Cl (stereo not drawn)	-23.7	-3.7	0.9	-0.5	0.2	x
Cc1c(NS(=O)(=O)c2cccc(C(=O)NCc3cccc(Cl)c3)c2)c(=O)n(-c2ccccc2)n1C	1.5	5.0	x	-1.5	x	x
CNc1ccc(Br)cc(C(=O)/C=C/c2ccc(Cl)cc2Cl)c1=O	25.3	19.2	15.9	-1.1	23.8	x
COc1ccc(-c2cc3ccccc3cn2)cc1	59.5*	-0.1	-0.8	-3.4	-1.0	9.1
Cc1cccc(Nc2nnc(SCC(=O)c3c(N)n(C4CC4)c(=O)[nH]c3=O)s2)c1	2.1	-0.7	-9.4	-0.2	-2.4	x
CC(C)NC(=O)Nc1ccc2c(c1)C(=O)N([C@H](C)CO)C[C@@H](C)[C@@H](CN(C)C(=O)NC1CCCCC1)O2	-2.6	1.4	-9.3	-2.8	-2.2	x
Cc1ccccc1NC(=O)CN1C(=O)S/C(=C\c2cccn2-c2cccc(C(=O)O)c2)C1=O	-18.4	-3.4	8.8	0.0	34.4	x
CN(C(=O)COc1ccc(S(=O)(=O)N2CCOCC2)cc1[N+](=O)[O-])C1CCS(=O)(=O)C1 (stereo not drawn)	-5.7	-5.0	-2.7	-0.2	2.8	x
O=C(COc1cccc2ccccc12)Nc1ccc(Cl)cc1C(=O)O	75.0*	20.1	x	-0.5	x	64.1*	Diaph ctr 10uM=60.5*;Diaph ctr 30uM=48.2
O=[N+]([O-])c1ccc(C=Nc2cccc3ccccc23)s1	70.8*	20.9	-3.9	-1.3	-6.3	17.8
CN(C)C=Nc1ccc2nc3c(cc2c1)[nH]c1ccccc13	79.7*	18.7	-3.4	-0.8	5.8	54.4*	Diaph ctr 10uM=36.9;Diaph ctr 30uM=44.8
Cc1cccc(OCC(=O)NCCCNC(=O)c2cccnc2)c1	-3.0	-5.7	-6.4	-0.3	-1.6	x
